# Where “and” joins values, the source holds several entries; their conditions need not be identical. Equal entries are not always repeated. Square brackets hold non-standard residues; d marks the D form. Peptide text beside a SMILES is read from it. Orn(N5-OH,N5-Ac) = CC(=O)N(O)CCC[C@H](N)C(=O)O
# Key:
# L. monocytogenes EGD-e [1] = assay: Growth assay in BHI with 2,2'-bipyridyl; type: cell-based, Listeria monocytogenes
# HupD-6H (Lmo2431) = HupD-6H (Lmo2431) (Listeria monocytogenes, UniProt Q8Y4K7); assay: Intrinsic Trp fluorescence quenching, ligand binding to purified 6H-HupD
# FhuD-6H (Lmo1959) = FhuD-6H (Lmo1959) (Listeria monocytogenes, UniProt Q8Y5U6); assay: Intrinsic Trp fluorescence quenching, ligand binding to purified 6H-FhuD
# [2] = system: L. monocytogenes EGD-e Δhup (ΔhupDGC); assay: [59Fe]-Hn binding to whole cells, Δhup; set-up: species or system Listeria monocytogenes
# [3] = system: L. monocytogenes EGD-e ΔsrtAB; assay: [59Fe]-Hn binding to whole cells, ΔsrtAB; set-up: species or system Listeria monocytogenes; conditions: strain ΔsrtAB
# Method in brief: (§1)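 Bacteria were grown overnight in BHI at 37°C, then passaged twice (1%) in iron-deficient MOPS-L to OD600 0.6–0.8. Cells were exposed on ice for 1 min to [59Fe]-Hn (DMSO stock diluted in ice-cold MOPS-L). They were filtered (0.45 µm), washed with 50 mM Tris-HCl pH 9.0 plus 0.05% Tween-20, and gamma-counted. Filter-only counts were subtracted. Triplicates were fitted to a one-site-plus-background model for KD and capacity (pmol/10^9 cells).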
# [4] = system: L. monocytogenes EGD-e ΔsrtA; assay: [59Fe]-Hn uptake by cells, ΔsrtA; type: cell-based, Listeria monocytogenes; conditions: strain ΔsrtA
# Method in brief: (§2)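 Cultures from overnight BHI (37°C) were passaged 1% into MOPS-L to stationary phase, then again to OD600 0.8–1. Cells were added to 37°C MOPS containing varying [59Fe]-Hn, filtered at 5 s and 1 min, washed with ice-cold 50 mM Tris, 0.05% Tween-20, pH 9, and gamma-counted. The 5 s counts were subtracted from 1 min counts to give rate. Triplicates were fitted to enzyme kinetics for KM and Vmax.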
# L. monocytogenes EGD-e [5] = assay: [59Fe]-Hn uptake by cells, EGD-e; type: cell-based, Listeria monocytogenes; conditions: for Km: read-out: Transport Km; for Km / Transport Vmax: 37°C
# [6] = system: L. monocytogenes EGD-e ΔsrtAB; assay: [59Fe]-Hn uptake by cells, ΔsrtAB; type: cell-based, Listeria monocytogenes; conditions: strain ΔsrtAB
# Method in brief: as §2
# [7] = system: L. monocytogenes EGD-e ΔsrtB; assay: [59Fe]-Hn uptake by cells, ΔsrtB; type: cell-based, Listeria monocytogenes; conditions: strain ΔsrtB
# Method in brief: as §2
# L. monocytogenes EGD-e [8] = assay: [59Fe]-Hn binding to whole cells, EGD-e; set-up: species or system Listeria monocytogenes; conditions: strain EGD-e; for Kd: read-out: Binding Kd, MOPS-L, on ice
# [9] = system: L. monocytogenes EGD-e Δlmo2185 (Δhbp2); assay: [59Fe]-Hn binding to whole cells, Δlmo2185; set-up: species or system Listeria monocytogenes
# [10] = system: L. monocytogenes EGD-e ΔsrtA; assay: [59Fe]-Hn binding to whole cells, ΔsrtA; set-up: species or system Listeria monocytogenes; conditions: strain ΔsrtA
# Method in brief: as §1
# [11] = system: L. monocytogenes EGD-e ΔsrtB; assay: [59Fe]-Hn binding to whole cells, ΔsrtB; set-up: species or system Listeria monocytogenes
# [12] = system: L. monocytogenes EGD-e Δhup (ΔhupDGC); assay: [59Fe]-Hn uptake by cells, Δhup; type: cell-based, Listeria monocytogenes
# Lmo2185 (Hbp2) = target: T1, Lmo2185 (Hbp2) (Listeria monocytogenes serovar 1/2a, UniProt Q7AP54); assay: Equilibrium [59Fe]-Hn filter binding to purified Lmo2185
# T1 sequence (Q7AP54 29-569): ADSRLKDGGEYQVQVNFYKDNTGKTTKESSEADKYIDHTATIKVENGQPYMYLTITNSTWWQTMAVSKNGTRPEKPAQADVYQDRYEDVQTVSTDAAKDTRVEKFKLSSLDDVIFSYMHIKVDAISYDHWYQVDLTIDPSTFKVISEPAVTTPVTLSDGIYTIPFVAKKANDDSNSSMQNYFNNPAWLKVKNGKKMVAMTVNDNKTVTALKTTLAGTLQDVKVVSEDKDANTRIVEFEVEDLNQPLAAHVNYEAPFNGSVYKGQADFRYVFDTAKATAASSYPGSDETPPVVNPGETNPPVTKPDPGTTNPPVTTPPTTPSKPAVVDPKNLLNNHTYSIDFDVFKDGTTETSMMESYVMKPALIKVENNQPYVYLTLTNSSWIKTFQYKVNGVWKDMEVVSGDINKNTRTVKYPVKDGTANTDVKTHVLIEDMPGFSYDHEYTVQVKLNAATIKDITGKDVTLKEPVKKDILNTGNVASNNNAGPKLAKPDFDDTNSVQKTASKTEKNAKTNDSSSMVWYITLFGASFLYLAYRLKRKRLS
# Method in brief: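 His-tagged Hbp2 expressed in E. coli BL21 (1 mM IPTG), purified on Co-NTA and Sephacryl S-100, stripped of Hn by boiling in 0.5% SDS and acetone precipitation, then renatured in TBS pH 8.0. Protein at 30.6 pmol/mL, refolded 1 h at RT, mixed with [59Fe]-Hn (DMSO) for 30 min on ice. Filtered on cellulose acetate and gamma-counted. Triplicates, protein-free background subtracted, KD from bound-vs-total fit.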
# E. coli FhuA = conditions: ref Newton et al., 2010; cited from earlier work
# [13] = target: listerial CM Fc transporter FhuDBGC; conditions: ref Jin et al., 2005, cited from earlier work
# L. monocytogenes EGD-e [14] = assay: Iron nutrition tests on BHI agar with bipyridyl, EGD-e; type: cell-based, Listeria monocytogenes; conditions: 50 uM Fc, EGD-e and all mutant strains
# L. monocytogenes EGD-e [15] = conditions: aqueous buffers; ref Jin et al., 2005; cited from earlier work
smiles,measurement,setting,value
"c1ccc(-c2ccccn2)nc1 [BP, 2, 2’-bipyridyl]",effect on growth in BHI,"L. monocytogenes EGD-e [1]; 1 mM BP, wild type and mutant derivatives",inhibited growth
"C=CC1=C(C)c2cc3[nH]c(cc4nc(cc5[nH]c(cc1n2)c(C)c5CCC(=O)O)C(CCC(=O)O)=C4C)c(C)c3C=C [PPIX, protoporphyrin IX]",Kd,HupD-6H (Lmo2431),1150 nM
same,fold lower affinity for LmoHupD than Hn,HupD-6H (Lmo2431); relative to Hn,40 fold
same,Kd,"FhuD-6H (Lmo1959); Binding Kd FhuD-6H, intrinsic fluorescence quenching, 3–5 trials, Kd ± SD",276 ± 32 nM
same,Kd,"FhuD-6H (Lmo1959); KD for 6H-FhuD, fluorescence spectroscopy",300 nM
C=CC1=C(C)c2cc3[n-]c(cc4nc(cc5[n-]c(cc1n2)c(C)c5CCC(=O)O)C(CCC(=O)O)=C4C)c(C)c3C=C.[59Fe+3] [[^59Fe]-Hn],Kd,"[2]; read-out: Binding Kd, strain Δhup",2.5 ± 0.45 nM
same,Binding Cap.,[2]; strain Δhup,105 pMol/10^9cells and 105 ± 4.2 pMol/10^9cells
same,decrease of binding capacity,[2]; Δhup vs EGD-e,~ 20% and 20%
same,Kd,[3]; read-out: Binding Kd,5.1 ± 3 nM
same,Binding Cap.,[3],9 pMol/10^9cells and 9 ± 1.5 pMol/10^9cells
same,Km,[4]; read-out: Transport Km,1.4 ± 0.2 nM
same,Transport Vmax,[4],23.1 ± 0.6 pMol/10^9cells/min
same,Km,L. monocytogenes EGD-e [5]; strain EGD-e,1.2 ± 0.2 nM
same,Hup-dependent transport rate Vmax,"L. monocytogenes EGD-e [5]; residual accumulation in Δhup subtracted from wild-type, estimate",14 pMol/10^9 cells/min
same,"Vmax of uptake (text, unit without /min)",L. monocytogenes EGD-e [5]; strain EGD-e,23 pMol/10^9 cells
same,Transport Vmax,L. monocytogenes EGD-e [5]; strain EGD-e,22.2 ± 0.9 pMol/10^9cells/min
same,Km,[6]; read-out: Transport Km,15.1 ± 6.4 nM
same,Transport Vmax,[6],5.6 ±1.3 pMol/10^9cells/min
same,Km,[7]; read-out: Transport Km,7.1 ± 7.5 nM
same,Transport Vmax,[7],3.5 ± 1.6 pMol/10^9cells/min
same,Kd,L. monocytogenes EGD-e [8],2 nM and 2.4 nM
same,Binding Cap.,L. monocytogenes EGD-e [8],130 pMol/10^9cells and 129.5 ± 5.6 pMol/10^9cells
same,Kd,"[9]; read-out: Binding Kd, strain Δlmo2185 (Δhbp2)",11.4 ± 2.6 nM
same,Binding Cap.,[9]; strain Δlmo2185 (Δhbp2),30.1 ± 2.9 pMol/10^9cells
same,decrease of binding capacity,"[9]; Δhbp2 vs EGD-e, nanomolar range",80%
same,Kd,[10]; read-out: Binding Kd,2.3 ± 0.16 nM
same,Binding Cap.,[10],130 pMol/10^9cells and 129 ± 1.9 pMol/10^9cells
same,Kd,"[11]; read-out: Binding Kd, strain ΔsrtB",9.9 ± 1.3 nM
same,Binding Cap.,[11]; strain ΔsrtB,19 pMol/10^9cells and 18.7 ± 0.9 pMol/10^9cells
same,decrease of binding capacity,"[11]; ΔsrtB vs EGD-e, nanomolar range",80%
same,Km,"[12]; read-out: Transport Km, strain Δhup",1.1 ± 0.2 nM
same,Transport Vmax,[12]; strain Δhup,7.5 pMol/10^9cells/min and 7.5 ± 0.3 pMol/10^9cells/min
same,Vmax as percent of the wild type rate,[12]; ΔhupDGC vs EGD-e,27%
same,Kd,Lmo2185 (Hbp2),12 nM
"CC(=O)N(O)CCC[C@@H]1NC(=O)CNC(=O)CNC(=O)CNC(=O)[C@H](CCCN(O)C(C)=O)NC(=O)[C@H](CCCN(O)C(C)=O)NC1=O.[Fe+3] [Fc, ferrichrome] (cyclo(GGG[Orn(N5-OH,N5-Ac)][Orn(N5-OH,N5-Ac)][Orn(N5-OH,N5-Ac)]))","Vmax of Fc transport, E. coli FhuA",E. coli FhuA,45 pMol/10^9 cells/min
same,Kd,"[13]; read-out: KD, listerial Fc acquisition, KD ≈ KM",~1 nM
same,Km,"[13]; read-out: KM, listerial Fc transport, KD ≈ KM",~1 nM
same,"Vmax of Fc transport, FhuDBGC",[13],22 pMol/10^9 cells/min
same,utilization as iron source in nutrition test,L. monocytogenes EGD-e [14],normally utilized
"C=CC1=C(C)c2cc3[nH]c(cc4nc(cc5[nH]c(cc1n2)c(C)c5C=C)C(C)=C4CCC(=O)O)c(CCC(=O)O)c3C.[Fe+3] [Hn, haemin]",Km,L. monocytogenes EGD-e [5]; strain EGD-e,1 nM and ~1 nM
same,Transport Vmax,L. monocytogenes EGD-e [5]; strain EGD-e,23 pMol/10^9cells/min
same,concentration that stimulated growth in previous study,L. monocytogenes EGD-e [15],200 µM
same,Kd,L. monocytogenes EGD-e [8],~1 nM
same,fold higher affinity of 6H-HupD than the most avid LmoFhuD binding interaction,HupD-6H (Lmo2431); relative to FhuD-FxB,5 fold
same,effect on growth in BHI containing 1 mM BP,"L. monocytogenes EGD-e [1]; 0.2 mM Hn added (printed), EGD-e",returned to its original growth rate
same,Transport Vmax,[12]; strain Δhup,7 pMol/10^9cells/min
same,fold lower uptake rate than wild type,[12]; ΔhupDBGC strain vs EGD-e,3 fold
